# Source: ChEMBL document CHEMBL5058577, “EUbOPEN Chemogenomics Library 2 (Multiplex)” (2022)
# System: HEK-293T
# Test: Multiplex assay against HEK293T
# Format: toxicity, cell-based
# Settings: human
# Method in brief: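 Compound was added to live cells that had been stained at seeding with Hoechst33342, BioTracker Green Microtubule Cytoskeleton Dye, MitoTracker Red and Annexin V Alexa Fluor 680, and imaging followed on a CQ1 microscope at 37°C and 5% CO2. CellPathfinder machine-learning gating divided cells into Hoechst high-intensity objects or normal cells, normal cells into healthy, pyknosed or fragmented nuclei, and pyknosed cells into mitotic or apoptotic. Tubulin, mitochondrial-mass and membrane-permeability phenotypes are per cents of healthy-nucleus cells.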
# [1] = 12 h, 1 µM, compound concentration 1 uM, replicate 1
# [2] = 12 h, 1 µM, compound concentration 1 uM, replicate 2
# [3] = 12 h, 10 µM, compound concentration 10 uM, replicate 1
# [4] = 12 h, 10 µM, compound concentration 10 uM, replicate 2
# [5] = 24 h, 1 µM, compound concentration 1 uM, replicate 1
# [6] = 24 h, 1 µM, compound concentration 1 uM, replicate 2
# [7] = 24 h, 10 µM, compound concentration 10 uM, replicate 1
# [8] = 24 h, 10 µM, compound concentration 10 uM, replicate 2
# [9] = 48 h, 1 µM, compound concentration 1 uM, replicate 1
# [10] = 48 h, 1 µM, compound concentration 1 uM, replicate 2
# [11] = 48 h, 10 µM, compound concentration 10 uM, replicate 1
# [12] = 48 h, 10 µM, compound concentration 10 uM, replicate 2
smiles,measurement,setting,value
CC(=O)NCCc1c(Cc2ccccc2)[nH]c2ccccc12 [LUZINDOLE],Population Apoptotic (%),[1],38%
same,Population Fragmented Nuclei (%),[1],7%
same,Population Healthy Nuclei (%),[1],79%
same,Population Hoechst High Intensity Objects (%),[1],11%
same,Population Membrane Permeable-Phenotype (%),[1],0%
same,Population Mitochondria Different-Phenotype (%),[1],54%
same,Population Mitotic Cells (%),[1],61%
same,Population Normal (%),[1],88%
same,Population Pyknosed Nuclei (%),[1],12%
same,Population Tubulin-Different-Phenotype (%),[1],39%
same,Total Cell Count,[1],412
same,Population Apoptotic (%),[2],43%
same,Population Fragmented Nuclei (%),[2],5%
same,Population Healthy Nuclei (%),[2],80%
same,Population Hoechst High Intensity Objects (%),[2],8%
same,Population Mitochondria Different-Phenotype (%),[2],68%
same,Population Mitotic Cells (%),[2],56%
same,Population Normal (%),[2],91%
same,Population Pyknosed Nuclei (%),[2],13%
same,Population Tubulin-Different-Phenotype (%),[2],27%
same,Total Cell Count,[2],304
same,Population Apoptotic (%),[3],37%
same,Population Fragmented Nuclei (%),[3],8%
same,Population Healthy Nuclei (%),[3],77%
same,Population Hoechst High Intensity Objects (%),[3],10%
same,Population Membrane Permeable-Phenotype (%),[3],0%
same,Population Mitochondria Different-Phenotype (%),[3],61%
same,Population Mitotic Cells (%),[3],62%
same,Population Normal (%),[3],89%
same,Population Pyknosed Nuclei (%),[3],14%
same,Population Tubulin-Different-Phenotype (%),[3],45%
same,Total Cell Count,[3],379
same,Population Apoptotic (%),[4],53%
same,Population Fragmented Nuclei (%),[4],5%
same,Population Healthy Nuclei (%),[4],80%
same,Population Hoechst High Intensity Objects (%),[4],9%
same,Population Mitochondria Different-Phenotype (%),[4],72%
same,Population Mitotic Cells (%),[4],46%
same,Population Normal (%),[4],90%
same,Population Tubulin-Different-Phenotype (%),[4],35%
same,Total Cell Count,[4],315
same,Population Apoptotic (%),[5],20%
same,Population Fragmented Nuclei (%),[5],12%
same,Population Healthy Nuclei (%),[5],75%
same,Population Hoechst High Intensity Objects (%),[5],7%
same,Population Membrane Permeable-Phenotype (%),[5],0%
same,Population Mitochondria Different-Phenotype (%),[5],33%
same,Population Mitotic Cells (%),[5],80%
same,Population Normal (%),[5],92%
same,Population Pyknosed Nuclei (%),[5],11%
same,Population Tubulin-Different-Phenotype (%),[5],26%
same,Total Cell Count,[5],546
same,Population Apoptotic (%),[6],40%
same,Population Fragmented Nuclei (%),[6],7%
same,Population Healthy Nuclei (%),[6],82%
same,Population Hoechst High Intensity Objects (%),[6],8%
same,Population Mitochondria Different-Phenotype (%),[6],45%
same,Population Mitotic Cells (%),[6],60%
same,Population Normal (%),[6],91%
same,Population Pyknosed Nuclei (%),[6],10%
same,Population Tubulin-Different-Phenotype (%),[6],18%
same,Total Cell Count,[6],379
same,Population Apoptotic (%),[7],40%
same,Population Fragmented Nuclei (%),[7],9%
same,Population Healthy Nuclei (%),[7],81%
same,Population Hoechst High Intensity Objects (%),[7],10%
same,Population Membrane Permeable-Phenotype (%),[7],1%
same,Population Mitochondria Different-Phenotype (%),[7],40%
same,Population Mitotic Cells (%),[7],60%
same,Population Normal (%),[7],89%
same,Population Pyknosed Nuclei (%),[7],8%
same,Population Tubulin-Different-Phenotype (%),[7],32%
same,Total Cell Count,[7],502
same,Population Apoptotic (%),[8],28%
same,Population Fragmented Nuclei (%),[8],11%
same,Population Healthy Nuclei (%),[8],77%
same,Population Hoechst High Intensity Objects (%),[8],11%
same,Population Membrane Permeable-Phenotype (%),[8],0%
same,Population Mitochondria Different-Phenotype (%),[8],58%
same,Population Mitotic Cells (%),[8],71%
same,Population Normal (%),[8],88%
same,Population Pyknosed Nuclei (%),[8],11%
same,Population Tubulin-Different-Phenotype (%),[8],24%
same,Total Cell Count,[8],388
same,Population Apoptotic (%),[9],24%
same,Population Fragmented Nuclei (%),[9],16%
same,Population Healthy Nuclei (%),[9],78%
same,Population Hoechst High Intensity Objects (%),[9],3%
same,Population Membrane Permeable-Phenotype (%),[9],1%
same,Population Mitochondria Different-Phenotype (%),[9],16%
same,Population Mitotic Cells (%),[9],75%
same,Population Normal (%),[9],96%
same,Population Pyknosed Nuclei (%),[9],5%
same,Population Tubulin-Different-Phenotype (%),[9],12%
same,Total Cell Count,[9],965
same,Population Apoptotic (%),[10],46%
same,Population Fragmented Nuclei (%),[10],12%
same,Population Healthy Nuclei (%),[10],82%
same,Population Hoechst High Intensity Objects (%),[10],6%
same,Population Membrane Permeable-Phenotype (%),[10],0%
same,Population Mitochondria Different-Phenotype (%),[10],23%
same,Population Mitotic Cells (%),[10],53%
same,Population Normal (%),[10],93%
same,Population Tubulin-Different-Phenotype (%),[10],13%
same,Total Cell Count,[10],522
same,Population Apoptotic (%),[11],27%
same,Population Fragmented Nuclei (%),[11],13%
same,Population Healthy Nuclei (%),[11],79%
same,Population Hoechst High Intensity Objects (%),[11],9%
same,Population Membrane Permeable-Phenotype (%),[11],0%
same,Population Mitochondria Different-Phenotype (%),[11],27%
same,Population Mitotic Cells (%),[11],72%
same,Population Normal (%),[11],90%
same,Population Pyknosed Nuclei (%),[11],7%
same,Population Tubulin-Different-Phenotype (%),[11],17%
same,Total Cell Count,[11],742
same,Population Apoptotic (%),[12],36%
same,Population Fragmented Nuclei (%),[12],11%
same,Population Healthy Nuclei (%),[12],82%
same,Population Hoechst High Intensity Objects (%),[12],6%
same,Population Mitochondria Different-Phenotype (%),[12],32%
same,Population Mitotic Cells (%),[12],63%
same,Population Normal (%),[12],93%
same,Population Pyknosed Nuclei (%),[12],5%
same,Population Tubulin-Different-Phenotype (%),[12],19%
same,Total Cell Count,[12],573
